Where only a bound is given, the exact number is not on record here.

For experiment [1], the target named is Glutamate [NMDA] receptor. Nature of the experiment: Displacement of [3H]25-6981 from N-methyl-D-aspartate glutamate receptor. It is filed as protein-complex assay. On the technique in general: Loss of bound radioactivity is the signal in a displacement assay; it reports binding, not function.
For experiment [2], the target named is T1, Alpha-1A adrenergic receptor (Homo sapiens, UniProt P35348).
T1 sequence (P35348 whole entry): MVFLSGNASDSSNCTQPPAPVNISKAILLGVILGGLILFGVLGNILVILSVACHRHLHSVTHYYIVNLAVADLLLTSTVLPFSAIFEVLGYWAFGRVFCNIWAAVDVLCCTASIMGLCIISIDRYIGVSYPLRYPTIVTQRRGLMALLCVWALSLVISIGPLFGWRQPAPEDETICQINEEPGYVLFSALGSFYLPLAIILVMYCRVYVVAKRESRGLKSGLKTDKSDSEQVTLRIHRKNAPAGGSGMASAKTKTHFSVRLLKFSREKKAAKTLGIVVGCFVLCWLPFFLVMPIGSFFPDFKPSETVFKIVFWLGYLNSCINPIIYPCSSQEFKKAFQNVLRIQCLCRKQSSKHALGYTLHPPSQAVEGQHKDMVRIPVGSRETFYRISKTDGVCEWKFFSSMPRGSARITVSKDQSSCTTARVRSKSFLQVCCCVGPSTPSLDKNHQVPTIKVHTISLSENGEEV
Nature of the experiment: (§1) In vitro binding affinity towards Alpha-1 adrenergic receptor by displacing [3H]prazosin radioligand.

In the next experiment the test system is Mus musculus. Nature of the experiment: In vivo evaluation for sound induced seizures in DBA/2 mice on intraperitoneal administration of compound 30 minutes before testing. Conditions: ip. It is filed as functional. A digest of the protocol:
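Mice given the compound intraperitoneally, then tested in the standard sound-induced seizure assay. An ED50 in mg/kg was derived for protection.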

Experiment [3] concerns the target T2, Adrenergic receptor alpha-1 (Homo sapiens, UniProt P35348+P25100+P35368).
T2 sequence (P35348 whole entry): T1 sequence (P35348 whole entry)
T2 sequence (P25100 whole entry): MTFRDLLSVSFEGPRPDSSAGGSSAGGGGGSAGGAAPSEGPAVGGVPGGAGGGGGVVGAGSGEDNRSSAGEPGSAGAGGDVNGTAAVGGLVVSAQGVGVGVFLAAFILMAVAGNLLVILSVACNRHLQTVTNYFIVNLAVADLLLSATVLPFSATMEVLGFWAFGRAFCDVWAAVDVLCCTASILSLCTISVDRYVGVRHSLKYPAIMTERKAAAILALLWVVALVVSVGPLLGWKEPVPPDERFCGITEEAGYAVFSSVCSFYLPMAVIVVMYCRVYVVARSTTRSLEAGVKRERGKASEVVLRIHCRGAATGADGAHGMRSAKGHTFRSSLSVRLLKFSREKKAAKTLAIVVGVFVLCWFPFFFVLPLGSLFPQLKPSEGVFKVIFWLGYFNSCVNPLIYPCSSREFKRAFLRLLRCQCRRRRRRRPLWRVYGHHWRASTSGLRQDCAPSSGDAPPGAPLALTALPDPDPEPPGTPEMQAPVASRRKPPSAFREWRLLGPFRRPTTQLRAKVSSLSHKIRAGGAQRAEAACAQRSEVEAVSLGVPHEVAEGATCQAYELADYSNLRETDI
T2 sequence (P35368 whole entry): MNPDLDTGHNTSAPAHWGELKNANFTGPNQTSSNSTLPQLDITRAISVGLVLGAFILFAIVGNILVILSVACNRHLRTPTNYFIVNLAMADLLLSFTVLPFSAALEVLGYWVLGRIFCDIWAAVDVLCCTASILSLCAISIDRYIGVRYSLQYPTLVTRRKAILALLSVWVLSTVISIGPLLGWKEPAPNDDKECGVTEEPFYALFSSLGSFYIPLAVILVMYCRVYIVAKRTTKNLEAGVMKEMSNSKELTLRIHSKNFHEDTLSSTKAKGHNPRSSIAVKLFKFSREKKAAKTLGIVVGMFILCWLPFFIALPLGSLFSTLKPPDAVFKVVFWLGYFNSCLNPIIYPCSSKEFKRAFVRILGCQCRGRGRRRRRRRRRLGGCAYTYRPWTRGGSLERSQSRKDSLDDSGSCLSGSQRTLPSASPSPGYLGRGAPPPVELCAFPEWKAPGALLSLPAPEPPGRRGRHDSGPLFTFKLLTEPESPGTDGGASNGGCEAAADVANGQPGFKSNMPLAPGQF
Described as §1. The format is protein assay.

Experiment [4] addresses Adrenergic receptor alpha-1 (Homo sapiens) (UniProt P35348+P25100+P35368). Nature of the experiment: Selectivity ratio of alpha-1 receptor to that of NMDA was determined. The format is protein assay.
The target of experiment [5] is Glutamate receptor ionotropic, NMDA 2A (Rattus norvegicus, UniProt P35439+Q00959). Nature of the experiment: Evaluated for in vitro inhibition of recombinant rat NR1C/2A receptor expressed in xenopus oocytes. It is filed as cell-based, Oocyte. A digest of the protocol: (§2)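 Two-electrode voltage clamp on Xenopus oocytes expressing recombinant rat NMDA receptors, NR1C/2A or NR1C/2B subunit combination. Concentrations spanned 10 nM–[…]. Values are the geometric mean of three experiments.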

The target of experiment [6] is Glutamate receptor ionotropic, NMDA 2B (Rattus norvegicus, UniProt P35439+Q00960). Nature of the experiment: Evaluated for in vitro inhibition of recombinant rat NR1C/2B receptor expressed in xenopus oocytes. It is filed as cell-based, Oocyte. In outline:
as §2

Glutamate receptor ionotropic, NMDA 2B, sequence (Q00960 whole entry, one chain of several): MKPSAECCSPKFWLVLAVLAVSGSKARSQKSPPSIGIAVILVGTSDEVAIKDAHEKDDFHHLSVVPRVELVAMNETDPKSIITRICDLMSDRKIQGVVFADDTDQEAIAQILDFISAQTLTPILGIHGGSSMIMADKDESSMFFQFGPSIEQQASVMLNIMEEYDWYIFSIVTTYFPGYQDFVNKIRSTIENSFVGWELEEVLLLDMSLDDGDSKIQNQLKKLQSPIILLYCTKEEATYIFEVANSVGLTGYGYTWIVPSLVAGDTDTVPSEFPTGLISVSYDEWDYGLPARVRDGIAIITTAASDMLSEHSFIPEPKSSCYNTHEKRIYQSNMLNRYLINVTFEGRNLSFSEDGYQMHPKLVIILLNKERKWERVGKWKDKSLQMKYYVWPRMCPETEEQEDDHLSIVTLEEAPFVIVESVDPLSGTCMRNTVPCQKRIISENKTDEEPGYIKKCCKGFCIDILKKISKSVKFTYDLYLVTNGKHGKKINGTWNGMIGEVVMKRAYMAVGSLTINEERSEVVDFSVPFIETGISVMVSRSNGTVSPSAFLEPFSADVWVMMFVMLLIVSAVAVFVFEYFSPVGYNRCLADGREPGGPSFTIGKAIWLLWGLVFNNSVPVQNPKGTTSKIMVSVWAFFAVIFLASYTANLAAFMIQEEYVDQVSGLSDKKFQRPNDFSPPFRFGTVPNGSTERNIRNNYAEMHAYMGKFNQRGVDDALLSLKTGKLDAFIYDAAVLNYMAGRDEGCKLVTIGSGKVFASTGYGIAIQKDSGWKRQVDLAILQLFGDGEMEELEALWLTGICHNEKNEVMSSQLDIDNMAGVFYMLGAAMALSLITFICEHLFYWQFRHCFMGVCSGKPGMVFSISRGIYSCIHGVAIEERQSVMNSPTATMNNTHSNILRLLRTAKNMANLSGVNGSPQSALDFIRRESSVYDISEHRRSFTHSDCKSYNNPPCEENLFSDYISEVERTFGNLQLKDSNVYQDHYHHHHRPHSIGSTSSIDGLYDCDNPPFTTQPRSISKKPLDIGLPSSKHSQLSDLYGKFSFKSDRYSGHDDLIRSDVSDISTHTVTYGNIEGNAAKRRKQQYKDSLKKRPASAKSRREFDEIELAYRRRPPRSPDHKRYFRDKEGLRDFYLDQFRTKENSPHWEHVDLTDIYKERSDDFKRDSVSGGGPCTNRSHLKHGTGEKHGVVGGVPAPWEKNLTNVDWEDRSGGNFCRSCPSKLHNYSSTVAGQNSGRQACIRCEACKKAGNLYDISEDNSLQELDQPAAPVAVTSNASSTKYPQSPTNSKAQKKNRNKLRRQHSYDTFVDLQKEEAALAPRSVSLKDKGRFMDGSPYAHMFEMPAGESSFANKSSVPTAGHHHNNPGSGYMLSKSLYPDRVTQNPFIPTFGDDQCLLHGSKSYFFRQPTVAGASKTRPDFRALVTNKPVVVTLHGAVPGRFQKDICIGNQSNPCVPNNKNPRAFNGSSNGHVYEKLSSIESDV
Glutamate receptor ionotropic, NMDA 2A, sequence (Q00959 whole entry, one chain of several): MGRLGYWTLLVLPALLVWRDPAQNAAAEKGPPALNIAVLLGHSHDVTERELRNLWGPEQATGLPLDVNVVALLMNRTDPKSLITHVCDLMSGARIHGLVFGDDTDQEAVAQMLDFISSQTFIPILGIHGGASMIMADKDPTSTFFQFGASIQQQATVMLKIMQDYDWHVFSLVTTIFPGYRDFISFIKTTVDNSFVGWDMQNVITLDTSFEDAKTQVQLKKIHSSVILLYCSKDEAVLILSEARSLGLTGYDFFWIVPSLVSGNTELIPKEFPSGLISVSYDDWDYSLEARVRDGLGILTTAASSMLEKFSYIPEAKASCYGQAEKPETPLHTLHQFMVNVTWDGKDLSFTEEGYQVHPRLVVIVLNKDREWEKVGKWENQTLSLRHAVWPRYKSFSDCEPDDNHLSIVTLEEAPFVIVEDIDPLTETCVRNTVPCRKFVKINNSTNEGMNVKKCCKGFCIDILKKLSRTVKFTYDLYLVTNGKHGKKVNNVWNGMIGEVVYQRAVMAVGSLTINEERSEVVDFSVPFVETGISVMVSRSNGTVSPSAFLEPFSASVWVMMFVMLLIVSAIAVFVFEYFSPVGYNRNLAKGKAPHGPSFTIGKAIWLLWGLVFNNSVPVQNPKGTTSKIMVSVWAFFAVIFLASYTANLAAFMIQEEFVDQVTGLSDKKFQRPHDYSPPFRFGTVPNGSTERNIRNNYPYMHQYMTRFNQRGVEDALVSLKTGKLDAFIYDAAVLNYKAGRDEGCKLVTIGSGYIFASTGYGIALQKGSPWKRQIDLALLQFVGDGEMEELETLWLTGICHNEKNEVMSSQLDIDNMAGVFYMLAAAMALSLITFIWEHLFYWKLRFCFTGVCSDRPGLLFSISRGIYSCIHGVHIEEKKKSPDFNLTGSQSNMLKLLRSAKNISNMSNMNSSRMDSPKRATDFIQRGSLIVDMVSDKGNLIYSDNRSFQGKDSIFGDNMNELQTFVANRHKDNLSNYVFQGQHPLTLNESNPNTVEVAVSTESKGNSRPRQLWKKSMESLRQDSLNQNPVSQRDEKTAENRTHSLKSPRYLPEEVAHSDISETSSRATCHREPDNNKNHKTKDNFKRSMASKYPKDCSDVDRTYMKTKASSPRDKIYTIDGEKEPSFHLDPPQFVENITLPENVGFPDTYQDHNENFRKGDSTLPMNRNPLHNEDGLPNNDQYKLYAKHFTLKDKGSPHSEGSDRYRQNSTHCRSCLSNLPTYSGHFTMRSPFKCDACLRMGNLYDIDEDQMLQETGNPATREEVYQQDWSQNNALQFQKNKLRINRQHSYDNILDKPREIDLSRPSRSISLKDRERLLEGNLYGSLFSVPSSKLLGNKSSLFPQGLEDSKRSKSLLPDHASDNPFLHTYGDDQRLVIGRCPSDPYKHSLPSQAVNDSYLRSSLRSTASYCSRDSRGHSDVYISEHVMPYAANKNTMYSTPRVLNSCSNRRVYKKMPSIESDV

The term Ki denotes a dissociation constant, usually derived from enzyme kinetics or from competition with a known ligand. Broadly, the ED50 is the dose at which the effect has come halfway, by size or by number of responders. Low values mean greater potency, high ones weaker potency. Take `Cc1ccc(CC2(O)CCN(C[C@@H](O)Cc3ccc(O)cc3)CC2)cc1`: the Ki came out at 7.5 nM in experiment [1] and 7300 nM in experiment [2]. This compound also returned an ED50 in the experiment with Mus musculus of 25 mg/kg.
Take `CC(Cc1ccc(O)cc1)CN1CCC(Cc2ccccc2)CC1` (stereo not given): the figures for the Ki in experiment [1] and in experiment [3] were 3.4 nM and 91.5 nM, respectively. Further, in experiment [4], the Selectivity ratio was determined as 27.
In turn, `COC(Cc1ccc(O)cc1)CN1CCC(Cc2ccccc2)CC1` (stereo not given) gave a Ki in experiment [3] of 305 nM. Moreover, in experiment [4], the Selectivity ratio was found to be 15.
As for `C[C@@H](CN1CCC(Cc2ccccc2)CC1)[C@@H](O)c1ccc(O)cc1`, the figures for the Ki in experiment [1] and in experiment [3] were 5.6 nM and 180 nM, respectively. Besides, in experiment [4], the Selectivity ratio was 32.
Take `O=C(Cc1ccc(O)cc1)CN1CCC(Cc2ccccc2)CC1`: the Ki in experiment [1] is 22.6 nM; in experiment [3] it was 610 nM. Besides, the Selectivity ratio in experiment [4] is 27.
Taken in the same sequence, the figures for `Oc1ccc(CC(O)CN2CCC(O)(Cc3ccccc3)CC2)cc1` (stereo not given) were 22.6 nM, 4512 nM and 200.
Taken in the same sequence, the figures for `Oc1ccc(C(O)CCN2CCC(Cc3ccccc3)CC2)cc1` (stereo not given) were 3.8 nM, 24.4 nM and 6.
`Oc1ccc(CC(O)CN2CCC(O)(Cc3ccc(Br)cc3)CC2)cc1` (stereo not given) returned a Ki in experiment [3] of 2439 nM. Moreover, the Selectivity ratio in experiment [4] is 216.
One may read the IC50 as the concentration needed to halve the response being measured. Regarding `Cc1ccc(CC2(O)CCN(C[C@H](O)Cc3ccc(O)cc3)CC2)cc1`, the inhibition constant (Ki) in experiment [1] is 4.9 nM; in experiment [2] it was 7300 nM. In the experiment on Mus musculus, this compound came in with an ED50 of 10 mg/kg. Besides, the IC50 in experiment [5] was above 10000 nM; in experiment [6], 19 nM.
In the case of `Cc1ccc(CC2(O)CCN(CC(O)Cc3ccc(O)cc3)CC2)cc1` (stereo not given), the Ki in experiment [1] came out at 7.5 nM; in experiment [3] it was 5915 nM. In addition, the Selectivity ratio in experiment [4] turned out to be 789.
The compound `Oc1ccc(CC(O)CN2CCC(Cc3ccccc3)CC2)cc1` (stereo not given) had a Ki in experiment [3] of 305 nM. For the same compound, the Selectivity ratio in experiment [4] turned out to be 80.
Take `Oc1ccc(CC(O)CN2CCC(O)(Cc3ccc(Cl)cc3)CC2)cc1` (stereo not given): the results for the Ki in experiment [1] and in experiment [3] were 15 nM and 5610 nM, respectively. The Selectivity ratio in experiment [4] is 374.

The values are drawn from ChEMBL document CHEMBL1133913, “Discovery of (R)-1-[2-hydroxy-3-(4-hydroxy-phenyl)-propyl]-4-(4-methyl-benzyl)-piperidin-4-ol: a novel NR1/2B subtype selective NMDA receptor antagonist” (Bioorg Med Chem Lett, 2001).
